ChEMBL document CHEMBL1135672, “QSAR evaluation of the Ch'an Su and related bufadienolides against the colchicine-resistant primary liver carcinoma cell line PLC/PRF/5(1)” (J Med Chem, 2002)
In brackets after ≈: the same amount, converted by molar mass.

Columns and labels:
Format in all cases: functional, Homo sapiens
[1] = Inhibitory activity against Colchicine resistant parent primary liver carcinoma (PLC) cell line PLC/PRF/5
Procedure, shortened: (§1)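 PLC/PRF/5 cells were precultured 24 h at 37 °C in 5% CO₂ in 96-well plates, then given colchicine at 0.5 μg/mL. Test compounds were added in dilutions of 10⁻²–10⁻⁶ μg/mL and incubated 72 h at 37 °C in 5% CO₂. Survival was read by MTT. IC50 is the μg/mL giving 50% growth inhibition of the colchicine-resistant cells.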

[2] = Inhibitory activity against the primary liver carcinoma (PLC) cell line PLC/PRF/5
[3] = Inhibitory activity against colchicine resistant parent primary liver carcinoma (PLC) cell line PLC/PRF/5; procedure, shortened: as §1

Row | SMILES | IC50 [1] | IC50 [2] | IC50 [3]
1 | C[C@]12CCC3C(CC[C@@H]4CC(=O)CC[C@]34C)C1=CC[C@@H]2c1ccc(=O)oc1 (some centres not stated) | 7.8 µg/mL (≈ 21.3 µM) | 4.9 µg/mL (≈ 13.4 µM) | 
2 | CC(=O)O[C@H]1CC[C@]2(C)C3CC[C@]4(C)[C@@H](c5ccc(=O)oc5)C[C@@H]5O[C@@]54C3CC[C@@H]2C1 (some centres not stated) |  | 5.9 µg/mL (≈ 13.8 µM) | 7.3 µg/mL (≈ 17.1 µM)
3 | C[C@]12CCC(=O)C[C@H]1CC[C@@H]1[C@@H]2CC[C@]2(C)[C@@H](c3ccc(=O)oc3)C(=O)[C@H]3O[C@@]312 |  | 0.85 µg/mL (≈ 2.14 µM) | 5.6 µg/mL (≈ 14.1 µM)
4 | CC(=O)O[C@H]1CC[C@@]2(C)[C@H](CC[C@@H]3[C@@H]2[C@H](O)C(=O)[C@]2(C)[C@@H](c4ccc(=O)oc4)CC[C@]32O)C1 |  | 0.87 µg/mL (≈ 1.9 µM) | 6.8 µg/mL (≈ 14.8 µM)
5 | C[C@]12CC[C@H]3[C@@H](CC[C@@H]4C[C@@H](O)CC[C@@]43CO)[C@]13O[C@@H]3C[C@@H]2c1ccc(=O)oc1 |  | 0.61 µg/mL (≈ 1.52 µM) | 8.2 µg/mL (≈ 20.5 µM)
6 | CC(=O)O[C@H]1[C@H]2O[C@]23[C@@H]2CC[C@@H]4C[C@H](O)CC[C@]4(C)[C@H]2CC[C@]3(C)[C@H]1c1ccc(=O)oc1 |  | 0.098 µg/mL (≈ 0.221 µM) | 0.9 µg/mL (≈ 2.03 µM)
7 | CC(=O)O[C@H]1CC[C@@]2(C)[C@H](CC[C@@H]3[C@@H]2CC[C@]2(C)[C@@H](c4ccc(=O)oc4)CC(=O)[C@]32O)C1 |  | 0.077 µg/mL (≈ 0.174 µM) | 6.4 µg/mL (≈ 14.5 µM)
8 | COC(=O)C/C=C(\C=O)C1[C@@H](O)C(=O)[C@H]2[C@@H]3CC[C@@H]4C[C@@H](O)CC[C@]4(C)[C@H]3CC[C@]12C (some centres not stated) |  | 8.4 µg/mL (≈ 19.4 µM) | > 50 µg/mL
9 | CC(=O)O[C@H]1[C@H]2O[C@]23[C@@H]2CC[C@@H]4CC(=O)CC[C@]4(C)[C@H]2CC[C@]3(C)[C@H]1c1ccc(=O)oc1 |  | 0.056 µg/mL (≈ 0.127 µM) | 0.77 µg/mL (≈ 1.75 µM)
10 | C[C@]12CC[C@@H](O)C[C@H]1CC[C@@H]1[C@@H]2CC[C@]2(C)[C@@H](c3ccc(=O)oc3)C[C@@H]3O[C@]312 |  | 4.7 µg/mL (≈ 12.2 µM) | 6.4 µg/mL (≈ 16.6 µM)
11 | CC(=O)O[C@H]1CC[C@@]2(C)[C@H](CC[C@@H]3[C@@H]2CC[C@]2(C)[C@@H](c4ccc(=O)oc4)[C@@H](OC(C)=O)[C@H]4O[C@]342)C1 |  | 0.04 µg/mL (≈ 0.0825 µM) | 0.092 µg/mL (≈ 0.19 µM)
12 | COC(=O)C/C=C/C1=CO[C@]23C[C@H](OC(C)=O)C1[C@@]2(C)CC[C@H]1[C@H]3CC[C@@H]2C[C@@H](OC(C)=O)CC[C@@]21C |  | 49 µg/mL (≈ 95.2 µM) | 50 µg/mL (≈ 97.2 µM)
13 | CC(=O)O[C@H]1CC[C@@]2(C)[C@H](CC[C@@H]3[C@@H]2[C@H](O)C[C@]2(C)[C@@H](c4ccc(=O)oc4)CC[C@]32O)C1 |  | 0.06 µg/mL (≈ 0.135 µM) | 0.66 µg/mL (≈ 1.48 µM)
14 | CC(=O)O[C@H]1[C@H]2O[C@]23[C@@H]2CC[C@@H]4C[C@@H](OC(=O)CCC(=O)O)CC[C@]4(C)[C@H]2CC[C@]3(C)[C@H]1c1ccc(=O)oc1 |  | 0.85 µg/mL (≈ 1.57 µM) | 0.96 µg/mL (≈ 1.77 µM)
15 | C[C@]12CC[C@H]3[C@@H](CC[C@@H]4C[C@@H](O)CC[C@@]43C=O)[C@]13O[C@@H]3C[C@@H]2c1ccc(=O)oc1 |  | 0.0089 µg/mL (≈ 0.0223 µM) | 0.075 µg/mL (≈ 0.188 µM)
16 | COC(=O)CCCCCCC(=O)O[C@H]1CC[C@@]2(C)[C@H](CC[C@@H]3[C@@H]2CC[C@]2(C)[C@@H](c4ccc(=O)oc4)CC[C@]32O)C1 |  | 0.009 µg/mL (≈ 0.0162 µM) | 0.094 µg/mL (≈ 0.169 µM)
17 | C[C@]12CC[C@H](O)C[C@H]1CC[C@@H]1[C@@H]2CC[C@]2(C)C(/C(=C/CO)CO)C[C@H]3O[C@]132 (some centres not stated) |  | > 50 µg/mL | > 50 µg/mL
18 | CC(C)(C)OC(=O)NNC(=O)CCC(=O)O[C@H]1CC[C@@]2(C)[C@H](CC[C@@H]3[C@@H]2CC[C@]2(C)[C@@H](c4ccc(=O)oc4)CC[C@]32O)C1 |  | 0.00062 µg/mL (≈ 0.00103 µM) | 0.0056 µg/mL (≈ 0.00932 µM)

Row | SMILES | IC50 [1] | IC50 [2] | IC50 [3]
19 | CC(=O)CC1CC2C(O1)[C@H]1O[C@]13[C@@H]1CC[C@@H]4C[C@@H](O)CC[C@]4(C)[C@H]1CC[C@]23C (some centres not stated) |  | 9.5 µg/mL (≈ 24.5 µM) | > 50 µg/mL
20 | COC(=O)C/C=C/C1=CO[C@]23CCC1[C@@]2(C)CC[C@H]1[C@H]3CC[C@@H]2C[C@@H](O)CC[C@@]21C |  | 9.1 µg/mL (≈ 21.9 µM) | 45 µg/mL (≈ 109 µM)
21 | C[C@]12CC[C@H](O)C[C@H]1CC[C@@H]1[C@@H]2CC[C@]2(C)[C@@H](c3ccc(=O)oc3)CC(=O)[C@@H]12 |  | 8.2 µg/mL (≈ 21.3 µM) | 12 µg/mL (≈ 31.2 µM)
22 | C[C@]12CC[C@H](O)C[C@H]1CC[C@@H]1[C@@H]2CC[C@]2(C)[C@@H](c3ccc(=O)oc3)[C@@H](O)[C@H]3O[C@]132 [DESACETYLCINOBUFAGIN] |  | 0.52 µg/mL (≈ 1.3 µM) | 4.8 µg/mL (≈ 12 µM)
23 | C[C@]12CC[C@H]3[C@@H](CC[C@]4(O)C[C@@H](O)CC[C@]34C=O)[C@@]1(O)CC[C@@H]2c1ccc(=O)oc1 |  | 0.00016 µg/mL (≈ 0.000384 µM) | 0.00053 µg/mL (≈ 0.00127 µM)
24 | C[C@]12CCC3C(CC[C@@H]4C[C@@H](O)CC[C@]34C)C1=CC[C@@H]2c1ccc(=O)oc1 (some centres not stated) |  | 0.83 µg/mL (≈ 2.25 µM) | 0.9 µg/mL (≈ 2.44 µM)
25 | C[C@]12CC[C@H](O)C=C1CCC1C2CC[C@]2(C)[C@@H](c3ccc(=O)oc3)CC[C@]12O (some centres not stated) |  | 0.00031 µg/mL (≈ 0.000806 µM) | 0.00032 µg/mL (≈ 0.000832 µM)
26 | C[C@]12CC[C@@H](O)C[C@H]1CC[C@@H]1[C@@H]2CC[C@]2(C)[C@@H](c3ccc(=O)oc3)CC[C@]12O |  | 0.076 µg/mL (≈ 0.197 µM) | 0.077 µg/mL (≈ 0.199 µM)
27 | CC(=O)O[C@H]1CC[C@@]2(C)[C@H](CC[C@@H]3[C@@H]2CC[C@]2(C)[C@@H](c4ccc(=O)oc4)C[C@H](O)[C@]32O)C1 |  | 0.71 µg/mL (≈ 1.6 µM) | 5.6 µg/mL (≈ 12.6 µM)
28 | C[C@]12CC[C@H](O)C[C@@]1(O)CC[C@@H]1[C@@H]2CC[C@]2(C)[C@@H](c3ccc(=O)oc3)CC[C@]12O [TELOCINOBUFAGIN] |  | 0.000345 µg/mL (≈ 0.000857 µM) | 0.0026 µg/mL (≈ 0.00646 µM)
29 | C[C@]12CC[C@H](O)C[C@H]1CC[C@@H]1[C@@H]2CC[C@]2(C)[C@@H](c3ccc(=O)oc3)CC[C@]12O [BUFALIN] |  | 0.00028 µg/mL (≈ 0.000724 µM) | 0.00028 µg/mL (≈ 0.000724 µM)
30 | CC(=O)O[C@H]1[C@H]2O[C@]23[C@@H]2CC[C@@H]4C[C@@H](O)CC[C@]4(C)[C@H]2CC[C@]3(C)[C@H]1c1ccc(=O)oc1 [CINOBUFAGIN] |  | 0.00074 µg/mL (≈ 0.00167 µM) | 0.00092 µg/mL (≈ 0.00208 µM)
31 | CC(=O)O[C@H]1[C@H]2O[C@]23[C@@H]2CC[C@@H]4C[C@@H](OC(=O)/C=C/c5ccccc5)CC[C@]4(C)[C@H]2CC[C@]3(C)[C@H]1c1ccc(=O)oc1 |  | 6.4 µg/mL (≈ 11.2 µM) | 9.8 µg/mL (≈ 17.1 µM)
32 | CC(=O)O[C@H]1CC[C@@]2(C)[C@H](CC[C@@H]3[C@@H]2CC[C@]2(C)[C@@H](c4ccc(=O)oc4)C(=O)[C@H]4O[C@@]432)C1 |  | 2.4 µg/mL (≈ 5.45 µM) | 7.6 µg/mL (≈ 17.3 µM)
33 | CC(=O)O[C@H]1[C@H]2O[C@]23[C@@H]2CC[C@@H]4C[C@@H](OC(=O)CCCCCCC(=O)O)CC[C@]4(C)[C@H]2CC[C@]3(C)[C@H]1c1ccc(=O)oc1 |  | 0.01 µg/mL (≈ 0.0167 µM) | 0.06 µg/mL (≈ 0.1 µM)
34 | C[C@]12CCC(=O)C[C@H]1CC[C@@H]1[C@@H]2CC[C@]2(C)[C@@H](c3ccc(=O)oc3)CC[C@]12O |  | 0.0093 µg/mL (≈ 0.0242 µM) | 0.61 µg/mL (≈ 1.59 µM)
35 | C[C@]12CC[C@H](OC(=O)CCCCCCC(=O)O)C[C@H]1CC[C@@H]1[C@@H]2CC[C@]2(C)[C@@H](c3ccc(=O)oc3)CC[C@]12O |  | 0.00075 µg/mL (≈ 0.00138 µM) | 0.0036 µg/mL (≈ 0.00663 µM)
36 | C=C(C)C(=O)O[C@H]1CC[C@@]2(C)[C@H](CC[C@@H]3[C@@H]2CC[C@]2(C)[C@@H](c4ccc(=O)oc4)CC[C@]32O)C1 |  | 0.059 µg/mL (≈ 0.13 µM) | 0.097 µg/mL (≈ 0.213 µM)
